We go through 20 molecules from ChEMBL document CHEMBL3227950, “Ames test of 1-(X-phenyl)-3,3-dialkyltriazenes. A quantitative structure-activity study” (J Med Chem, 1979).

This data set relates to Salmonella typhimurium. In words: Mutagenicity in Salmonella typhimurium strain TA92 assessed as number of bacterial revertants after 2 days by Ames test in presence of rat liver S9 fraction. Type of data set: toxicity, organism-based. The note with it: salmonella enterica subsp. enterica serovar typhimurium, s9, 48 h. The method in brief:
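S. typhimurium TA92 (hisG46, pKM101) grown 12-16 h at 37 °C in nutrient broth (~10⁹ cells/mL). S-9 from livers of Aroclor 1254-induced female Sprague-Dawley rats (500 mg/kg ip, 5 days before sacrifice). Compound in Me₂SO, bacteria and S-9 mix preincubated 20 min at 30 °C, then plated in histidine/biotin top agar and incubated 2 days at 37 °C. Revertants were hand counted, with spontaneous control revertants subtracted. Triplicates were run. The end point was 30 revertants/10⁸ bacteria, interpolated to give log 1/C.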
Background: The Ames test detects mutagens through reverse mutation in bacteria.

For the molecule `CCCCN(C)/N=N/c1ccc(C(N)=O)cc1`, the “log(1/C)” value amounted to 5.41.
Next, `CN(C)/N=N/c1ccccc1`: 5.32.
Next, `CN(C)/N=N/c1ccc(S(N)(=O)=O)cc1`: 3.49; `CN(C)/N=N/c1ccc(C(F)(F)F)cc1`: 5.99; `CN(C)/N=N/c1cccc(C(N)=O)c1`: 3.51.
Next, `CC(=O)Nc1ccc(/N=N/N(C)C)cc1`: 5.83.
For the molecule `CN(C)/N=N/c1cc(C#N)cc(C#N)c1`, the “log(1/C)” value is 3.46.
The value for `C=CCN(C)/N=N/c1ccc(C(N)=O)cc1` was 4.16; that for `CN(C)/N=N/c1cccc(NC(N)=O)c1` was 4.19.
Turning to `CN(C)/N=N/c1ccc(C#N)cc1`, the “log(1/C)” value was 4.43.
As for `CN(C)/N=N/c1ccc(NC(N)=O)cc1`, the “log(1/C)” value is listed as 5.59.
Next, `Cc1cccc(/N=N/N(C)C)c1`: 6.44.
Take `Cc1ccc(/N=N/N(C)C)cc1`: the “log(1/C)” value was found to be 7.
The value for `CN(C)/N=N/c1ccc(-c2ccccc2)cc1` was 7.67; that for `CN(/N=N/c1ccc(C(N)=O)cc1)C(C)(C)C` was 3.83.
Next, `CN(C)/N=N/c1ccc(C(N)=O)cc1`: 4.04; `CC(=O)c1ccc(/N=N/N(C)C)cc1`: 4.47.
Next, `CN(C)/N=N/c1ccc(Cl)cc1`: 6.48; `COc1cc2c(c3oc(=O)c4c(c13)CCC4=O)[C@@H]1C=CO[C@@H]1O2` [AFLATOXIN]: 9.48; `CN(C)/N=N/c1[nH]cnc1C(N)=O` [DACARBAZINE]: 3.
